These results are taken from ChEMBL document CHEMBL1154050, “Design, synthesis and hypolipidemic activity of novel 2-(naphthalen-2-yloxy)propionic acid derivatives as desmethyl fibrate analogs” (2009).

Common to all, as to format: functional
In assay [1] the test system is Rattus norvegicus. Nature of the assay: Antihyperlipidemic activity in high-cholesterol diet fed Wistar albino rat model assessed as reduction in serum total cholesterol level at 20 mg/kg, po. The essentials:
(§1)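 Adult male rats given high cholesterol diet (2% cholesterol, 1% cholic acid) for 14 days, dosed orally at 20 mg/kg in 0.5% CMC on days 8–14. Normal-chow and HCD vehicle controls were included, n=6 per group. After a 12 h fast on day 14, tail blood was taken under mild ether anesthesia. Serum TC, TG and HDL were measured by kit spectrophotometry, and LDL was calculated by Friedewald's formula. Values are percent change versus the HCD control.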

The subject of assay [2] is Rattus norvegicus. Description: Antihyperlipidemic activity in high-cholesterol diet fed Wistar albino rat model assessed as reduction in serum triglyceride level at 20 mg/kg, po. The essentials:
as §1

The subject of assay [3] is Rattus norvegicus. Description: Antihyperlipidemic activity in high-cholesterol diet fed Wistar albino rat model assessed as increase in serum HDL level at 20 mg/kg, po. In outline: as §1
For assay [4], the system named is Rattus norvegicus. Nature of the assay: Antihyperlipidemic activity in high-cholesterol diet fed Wistar albino rat model assessed as reduction in serum LDL level at 20 mg/kg, po. The essentials: as §1
Assay [5] concerns Rattus norvegicus. Nature of the assay: Antihyperlipidemic activity in high-cholesterol diet fed Wistar albino rat model assessed as ratio of LDL level to HDL level at 20 mg/kg, po. The essentials: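 The ratio was calculated from group mean LDL and mean HDL. It used the HCD rat model (2% cholesterol, 1% cholic acid, 14 days), oral dosing at 20 mg/kg in 0.5% CMC on days 8–14, and n=6. Serum was taken from tail blood after a 12 h fast. HDL was measured by kit and LDL was derived by Friedewald's formula.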

Calls of active or inactive are those of the source. No cut-off for these calls is given here.

In the case of `CCSc1nnc(C(C)Oc2ccc3ccccc3c2)n1CC` (centres undefined), the result with Rattus norvegicus [1] and in the assay on Rattus norvegicus [2] was inactive. The result with Rattus norvegicus [3] and in the assay on Rattus norvegicus [4] was Active. In addition, the Ratio in the assay on Rattus norvegicus [5] came out at 4.5.

With `CCNC(=S)NNC(=O)C(C)Oc1ccc2ccccc2c1` (centres undefined), the result in the assay with Rattus norvegicus [1] was inactive. The result with Rattus norvegicus [3] was Active. For the same molecule, the Ratio in the assay with Rattus norvegicus [5] was 6.71.

Take `Cc1ccc(C)c(OCCCC(C)(C)C(=O)O)c1` [GEMFIBROZIL]: the Activity was determined as 4.68% in the assay on Rattus norvegicus [1], 22.23% with Rattus norvegicus [2] and 25.18% in the assay on Rattus norvegicus [3]. Further, the Ratio in the assay on Rattus norvegicus [5] came to 4.81.

In the case of `CC1=NN(C(=O)C(C)Oc2ccc3ccccc3c2)C(=O)C1` (centres undefined), the Activity with Rattus norvegicus [1] is 15.89%; with Rattus norvegicus [4], 21.74%. The outcome with Rattus norvegicus [3] was Active. For the same molecule, the Ratio in the assay on Rattus norvegicus [5] was 4.54.

Consider `C/C(=N\NC(=O)C(C)Oc1ccc2ccccc2c1)c1ccc(Br)cc1` (centres undefined), for which the outcome in the assay with Rattus norvegicus [1] was inactive. The result in the assay on Rattus norvegicus [3] was Active. In the assay with Rattus norvegicus [5], the Ratio is reported as 6.04.

For `COc1ccc(/C=N/NC(=O)C(C)Oc2ccc3ccccc3c2)cc1` (centres undefined), the outcome in the assay on Rattus norvegicus [1] was inactive. In addition, the outcome in the assay on Rattus norvegicus [3] was Active. Further, in the assay with Rattus norvegicus [5], the Ratio amounted to 5.4.

As to `COc1ccc(NC(=O)C(C)Oc2ccc3ccccc3c2)cc1` (centres undefined), in the assay on Rattus norvegicus [1], the outcome was inactive. In addition, in the assay with Rattus norvegicus [3], the outcome was Active. Moreover, the Ratio in the assay on Rattus norvegicus [5] came out at 5.19.

`CCn1c(C(C)Oc2ccc3ccccc3c2)n[nH]c1=S` (centres undefined): the result with Rattus norvegicus [1] was inactive. Also, the Activity in the assay with Rattus norvegicus [2] is reported as 20.88%; in the assay with Rattus norvegicus [3] it was 48.25%. In addition, the outcome in the assay with Rattus norvegicus [4] was Active. Besides, the Ratio in the assay on Rattus norvegicus [5] amounted to 3.61.

`CC(Oc1ccc2ccccc2c1)C(=O)N1N=C(c2ccccc2)CC1(O)c1ccccc1` (centres undefined): the outcome with Rattus norvegicus [1] and with Rattus norvegicus [2] was inactive. Moreover, the Activity in the assay with Rattus norvegicus [3] was found to be 49.73%. For the same molecule, the Ratio in the assay on Rattus norvegicus [5] stood at 3.99.

On to `CC(Oc1ccc2ccccc2c1)C(=O)N/N=C/c1ccc([N+](=O)[O-])cc1` (centres undefined), for which the result in the assay with Rattus norvegicus [1] and in the assay on Rattus norvegicus [2] was inactive. In the assay with Rattus norvegicus [3], the result was Active. Besides, the Ratio in the assay on Rattus norvegicus [5] is given as 4.74.

As for `CC(Oc1ccc2ccccc2c1)C(=O)O` (centres undefined), the result in the assay on Rattus norvegicus [3] and with Rattus norvegicus [4] was Active.

Consider `CCSc1nnc(C(C)Oc2ccc3ccccc3c2)n1-c1ccccc1` (centres undefined), for which the Activity came out at 19.44% in the assay with Rattus norvegicus [1], 19.07% with Rattus norvegicus [2], 51.21% in the assay with Rattus norvegicus [3] and 19.15% in the assay on Rattus norvegicus [4]. The Ratio in the assay on Rattus norvegicus [5] turned out to be 3.4.

For the molecule `CC(Oc1ccc2ccccc2c1)C(=O)NNC(=S)Nc1ccccc1` (centres undefined), the outcome in the assay on Rattus norvegicus [1] was inactive. The outcome in the assay with Rattus norvegicus [3] was Active. Further, the Ratio with Rattus norvegicus [5] came to 5.7.

As to `CC(Oc1ccc2ccccc2c1)c1n[nH]c(=S)o1` (centres undefined), the Activity with Rattus norvegicus [1] is 16.18%; with Rattus norvegicus [2], 26.78%; in the assay with Rattus norvegicus [3] it was 55.42%; in the assay on Rattus norvegicus [4] it was 19.58%. The Ratio with Rattus norvegicus [5] is recorded as 3.29.

For the molecule `CC(Oc1ccc2ccccc2c1)c1n[nH]c(=S)n1-c1ccccc1` (centres undefined), the result in the assay with Rattus norvegicus [1] and in the assay on Rattus norvegicus [2] was inactive. In addition, the Activity in the assay on Rattus norvegicus [3] stood at 47.78%. In addition, the outcome with Rattus norvegicus [4] was Active. In addition, the Ratio in the assay with Rattus norvegicus [5] came out at 3.75.

Take `C=CCNC(=S)NNC(=O)C(C)Oc1ccc2ccccc2c1` (centres undefined): the result in the assay with Rattus norvegicus [1] was inactive. The outcome in the assay with Rattus norvegicus [3] was Active. In the assay on Rattus norvegicus [5], the Ratio stood at 8.16.

In the case of `CC(C)=NNC(=O)C(C)Oc1ccc2ccccc2c1` (centres undefined), the outcome with Rattus norvegicus [1] was inactive. In the assay on Rattus norvegicus [3], the result was Active. Further, in the assay on Rattus norvegicus [5], the Ratio was 6.1.
